According to ChEMBL document CHEMBL5724801, “EUbOPEN Chemogenomics Library - Multiplex” (2024):
“And” between values parts separate entries of the source, which are not always exact repeats. Equal values may be shown once.

Legend:
HEK-293T = experiment: Multiplex assay against HEK293T; type: toxicity, cell-based; details: human
How it was run: (§1)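 Cells stained live at seeding with Hoechst33342, BioTracker Green Microtubule Cytoskeleton Dye, MitoTracker Red and Annexin V Alexa Fluor 680 were imaged on a CQ1 microscope at 37°C and 5% CO2 after compound addition. Their classification by CellPathfinder machine-learning gating ran from Hoechst high-intensity objects versus normal cells, to healthy, pyknosed or fragmented nuclei among normal cells, to mitotic or apoptotic among pyknosed cells. Tubulin, mitochondrial-mass and membrane-permeability phenotypes are per cents of healthy-nucleus cells.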

U2OS = experiment: Multiplex assay against U2OS; type: toxicity, cell-based; details: human; how it was run: as §1
[1] = 24 h, 1 µM, compound concentration 1 uM
[2] = 24 h, 10 µM, compound concentration 10 uM
[3] = 48 h, 1 µM, compound concentration 1 uM
[4] = 48 h, 10 µM, compound concentration 10 uM
[5] = 12 h, 1 µM, compound concentration 1 uM
[6] = 12 h, 10 µM, compound concentration 10 uM

Clc1ccccc1C(c1ccccc1)(c1ccccc1)n1cccn1 was tested, and the “Population Tubulin-Different-Phenotype (%)” value (HEK-293T; [1]) was 9.78% and 7.89%, the “Population Apoptotic (%)” value (HEK-293T; [2]) was 19.64% and 15.94% and the “Population Fragmented Nuclei (%)” value (HEK-293T; [2]) was 2.8% and 0.54%. For the same molecule, the “Population Healthy Nuclei (%)” value (HEK-293T; [2]) was 71.1% and 24.46%, the “Population Hoechst High Intensity Objects (%)” value (HEK-293T; [2]) was 0.23% and 0% and the “Population Membrane Permeable-Phenotype (%)” value (HEK-293T; [2]) was 1.31% and 0%. For the same molecule, the “Population Mitochondria Different-Phenotype (%)” value (HEK-293T; [2]) was 27.87% and 13.33%, the “Population Mitotic Cells (%)” value (HEK-293T; [2]) was 80.36% and 84.06% and the “Population Normal (%)” value (HEK-293T; [2]) was 99.77% and 100%. The “Population Pyknosed Nuclei (%)” value (HEK-293T; [2]) was 26.11% and 75%, the “Total Cell Count” value (HEK-293T; [2]) was 430 and 184 and the “Population Apoptotic (%)” value (HEK-293T; [3]) was 7.89% and 12.96%. For the same molecule, the “Population Fragmented Nuclei (%)” value (HEK-293T; [3]) was 3.42% and 3.98%, the “Population Healthy Nuclei (%)” value (HEK-293T; [3]) was 87.9% and 72.12% and the “Population Hoechst High Intensity Objects (%)” value (HEK-293T; [3]) was 0% and 1.74%. The “Population Membrane Permeable-Phenotype (%)” value (HEK-293T; [3]) was 5.37% and 2.45%, the “Population Mitochondria Different-Phenotype (%)” value (HEK-293T; [3]) was 12.03% and 23.31% and the “Population Mitotic Cells (%)” value (HEK-293T; [3]) was 92.11% and 87.04%. The “Population Normal (%)” value (HEK-293T; [3]) was 100% and 98.26%, the “Population Pyknosed Nuclei (%)” value (HEK-293T; [3]) was 8.68% and 23.89% and the “Population Apoptotic (%)” value (HEK-293T; [4]) was 9.93% and 27.4%. The “Population Fragmented Nuclei (%)” value (HEK-293T; [4]) was 4.13% and 2.25%, the “Population Healthy Nuclei (%)” value (HEK-293T; [4]) was 81.99% and 70.41% and the “Population Hoechst High Intensity Objects (%)” value (HEK-293T; [4]) was 0%. The “Population Membrane Permeable-Phenotype (%)” value (HEK-293T; [4]) was 8.52% and 2.66%, the “Population Mitochondria Different-Phenotype (%)” value (HEK-293T; [4]) was 24.73% and 43.09% and the “Population Mitotic Cells (%)” value (HEK-293T; [4]) was 90.07% and 72.6%. The “Population Normal (%)” value (HEK-293T; [4]) was 100%, the “Population Pyknosed Nuclei (%)” value (HEK-293T; [4]) was 13.88% and 27.34% and the “Population Apoptotic (%)” value (U2OS; [5]) was 52.94% and 50%. For the same molecule, the “Population Fragmented Nuclei (%)” value (U2OS; [5]) was 0.85% and 6.19%, the “Population Healthy Nuclei (%)” value (U2OS; [5]) was 94.3% and 76.11% and the “Population Hoechst High Intensity Objects (%)” value (U2OS; [5]) was 0%. For the same molecule, the “Population Membrane Permeable-Phenotype (%)” value (U2OS; [5]) was 0.91% and 5.81%, the “Population Mitochondria Different-Phenotype (%)” value (U2OS; [5]) was 0.6% and 8.14% and the “Population Mitotic Cells (%)” value (U2OS; [5]) was 47.06% and 50%. For the same molecule, the “Population Normal (%)” value (U2OS; [5]) was 100%, the “Population Tubulin-Different-Phenotype (%)” value (U2OS; [5]) was 1.51% and 2.33% and the “Population Apoptotic (%)” value (U2OS; [6]) was 36% and 44%. For the same molecule, the “Population Fragmented Nuclei (%)” value (U2OS; [6]) was 1.64% and 4.81%, the “Population Healthy Nuclei (%)” value (U2OS; [6]) was 84.7% and 71.15% and the “Population Hoechst High Intensity Objects (%)” value (U2OS; [6]) was 0%. The “Population Membrane Permeable-Phenotype (%)” value (U2OS; [6]) was 2.58% and 8.11%, the “Population Mitotic Cells (%)” value (U2OS; [6]) was 64% and 56% and the “Population Normal (%)” value (U2OS; [6]) was 100%. The “Population Pyknosed Nuclei (%)” value (U2OS; [6]) was 13.66% and 24.04%, the “Population Tubulin-Different-Phenotype (%)” value (U2OS; [6]) was 4.19% and 5.41% and the “Population Apoptotic (%)” value (U2OS; [1]) was 37.5% and 52.38%. For the same molecule, the “Population Fragmented Nuclei (%)” value (U2OS; [1]) was 0.42% and 4.86%, the “Population Healthy Nuclei (%)” value (U2OS; [1]) was 89.47% and 80.56% and the “Population Hoechst High Intensity Objects (%)” value (U2OS; [1]) was 0%. For the same molecule, the “Population Membrane Permeable-Phenotype (%)” value (U2OS; [1]) was 0.71% and 2.59%, the “Population Mitochondria Different-Phenotype (%)” value (U2OS; [1]) was 0% and 6.9% and the “Population Mitotic Cells (%)” value (U2OS; [1]) was 62.5% and 47.62%. The “Population Normal (%)” value (U2OS; [1]) was 100%, the “Population Pyknosed Nuclei (%)” value (U2OS; [1]) was 10.11% and 14.58% and the “Population Tubulin-Different-Phenotype (%)” value (U2OS; [1]) was 0.71% and 0%. The “Population Apoptotic (%)” value (U2OS; [2]) was 45.33% and 34.38%, the “Population Fragmented Nuclei (%)” value (U2OS; [2]) was 1.25% and 0.79% and the “Population Healthy Nuclei (%)” value (U2OS; [2]) was 83.12% and 73.81%. For the same molecule, the “Population Hoechst High Intensity Objects (%)” value (U2OS; [2]) was 0%, the “Population Membrane Permeable-Phenotype (%)” value (U2OS; [2]) was 0.75% and 4.3% and the “Population Mitotic Cells (%)” value (U2OS; [2]) was 54.67% and 65.62%. For the same molecule, the “Population Normal (%)” value (U2OS; [2]) was 100%, the “Population Pyknosed Nuclei (%)” value (U2OS; [2]) was 15.62% and 25.4% and the “Population Tubulin-Different-Phenotype (%)” value (U2OS; [2]) was 2.51% and 2.15%. For the same molecule, the “Population Apoptotic (%)” value (U2OS; [3]) was 43.33% and 70%, the “Population Fragmented Nuclei (%)” value (U2OS; [3]) was 3.58% and 1.82% and the “Population Healthy Nuclei (%)” value (U2OS; [3]) was 89.7% and 89.09%. The “Population Hoechst High Intensity Objects (%)” value (U2OS; [3]) was 0%, the “Population Membrane Permeable-Phenotype (%)” value (U2OS; [3]) was 0.75% and 3.57% and the “Population Mitochondria Different-Phenotype (%)” value (U2OS; [3]) was 0.12% and 4.08%. For the same molecule, the “Population Mitotic Cells (%)” value (U2OS; [3]) was 56.67% and 30%, the “Population Normal (%)” value (U2OS; [3]) was 100% and the “Population Pyknosed Nuclei (%)” value (U2OS; [3]) was 6.72% and 9.09%. The “Population Tubulin-Different-Phenotype (%)” value (U2OS; [3]) was 1.25% and 2.04%, the “Population Apoptotic (%)” value (U2OS; [4]) was 51.65% and 41.67% and the “Population Fragmented Nuclei (%)” value (U2OS; [4]) was 2.12% and 0.6%. For the same molecule, the “Population Healthy Nuclei (%)” value (U2OS; [4]) was 85.85% and 77.71%, the “Population Hoechst High Intensity Objects (%)” value (U2OS; [4]) was 0% and the “Population Membrane Permeable-Phenotype (%)” value (U2OS; [4]) was 1.54% and 5.43%. For the same molecule, the “Population Mitochondria Different-Phenotype (%)” value (U2OS; [4]) was 1.08% and 10.08%, the “Population Mitotic Cells (%)” value (U2OS; [4]) was 48.35% and 58.33% and the “Population Normal (%)” value (U2OS; [4]) was 100%. For the same molecule, the “Population Pyknosed Nuclei (%)” value (U2OS; [4]) was 12.04% and 21.69% and the “Population Tubulin-Different-Phenotype (%)” value (U2OS; [4]) was 3.08% and 5.43%.
